A selection: hits, their analogues and other compounds. The true share with any hit is near 2.6%.
LMPTP block: LMPTP (human) inhibition | AID 651560 | P24666 | 0.22% of 360,000 active | recombinant LMPTP-A, OMFP fluorogenic substrate, fluorescence intensity | inhibition, % at 20 µM;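 active = compounds that cut the enzyme signal by at least half of the control window in the single-dose screen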;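 also: plate controls were DMSO wells with enzyme plus substrate for no effect and substrate without enzyme for full effect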
Target sequence (P24666 whole entry, looked up): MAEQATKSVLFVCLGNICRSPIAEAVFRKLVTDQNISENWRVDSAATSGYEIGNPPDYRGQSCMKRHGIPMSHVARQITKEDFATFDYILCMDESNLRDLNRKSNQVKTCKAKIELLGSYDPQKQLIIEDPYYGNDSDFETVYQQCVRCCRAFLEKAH
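Test system: LMPTP-A phosphatase enzyme. Amount: LMPTP-A at 0.625 nM final in the reaction. Reagent: OMFP substrate, 400 µM final. Times: 50 min at room temperature. Signal: endpoint fluorescence intensity from OMFP dephosphorylation. Read-out basis: % inhibition. Benchmarks: no-enzyme and uninhibited controls.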
NadD block: NadD (S. aureus) enzyme inhibition; purified NadD enzyme, colorimetric absorbance read-out; inhibition, % at 20 µM; 0.78% of 360,000 active; in the data active = inhibition above about 26%
Scp1 inh: inhibitors of human Scp-1 phosphatase; Q9GZU7; Recombinant Scp1, phosphopeptide, malachite green phosphate absorbance; inhibition, % at 20 µM; 0.88% of 340,000 active; AID 493091;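 active = inhibition above about 50% at 20 µM, limit read from the data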;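 also: plate controls were DMSO wells with enzyme for no effect and wells lacking enzyme for full effect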
Target sequence (Q9GZU7 76-261 limits assumed): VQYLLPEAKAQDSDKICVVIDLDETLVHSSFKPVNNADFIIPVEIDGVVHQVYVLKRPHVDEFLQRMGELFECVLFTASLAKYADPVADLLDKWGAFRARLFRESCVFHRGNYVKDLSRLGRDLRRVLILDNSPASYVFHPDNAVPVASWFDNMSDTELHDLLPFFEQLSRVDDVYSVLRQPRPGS
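assay system = SCP-1 phosphatase catalytic domain, residues 76-261 | buffer or medium = 50 mM Tris acetate pH 5.5, 0.005% Tween-20, 10 mM MgCl2 | incubation = enzyme reaction 45 min at room temperature, colour 5 min, stabilisation 30 min | signal = Phosphate-binding colour reagent, absorbance read at 630 nm | measure = % inhibition at 20 µM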
STEP block: inhibitors of human striatal-enriched phosphatase STEP; inhibition, % at 20 µM; recombinant STEP, OMFP fluorogenic substrate, fluorescence; P54829; 0.25% of 360,000 active; AID 588621;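 active = inhibition at 20 µM, scaled per plate between control wells, above about 37%, limit read from the data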;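 also: 0% = DMSO with enzyme and substrate and 100% = substrate only without enzyme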
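material = STEP tyrosine phosphatase | reagent = fluorogenic phosphatase substrate OMFP at 25 µM final | doses = single compound dose of 20 µM, 1% DMSO final | schedule = 20 min reaction, room temperature, in the dark | measured by = fluorescence, 480/540 nm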
rCAG RNA binder: molecules binding r(CAG) RNA repeats; inhibition, % at 3 µM; r(CAG) RNA repeat, TO-PRO-1 dye displacement fluorescence; 1.3% of 370,000 active;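 active = inhibition above the plate cutoff, the mean of all test compounds on that plate plus 3 SD, cut at about 35% in these data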;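 also: 0% = DMSO alone and 100% = 100 µM mitoxantrone as full dye displacement; higher means more dye released from RNA so lower well fluorescence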
STEP inh conf: STEP (human) phosphatase inhibition, single concentration confirmation; shares compounds with STEP block; recombinant STEP, OMFP fluorogenic substrate, fluorescence; inhibition, % at 20 µM; 32% of 520 active; AID 623866; call rule not given here;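 also: 0% = enzyme with substrate plus DMSO and 100% = substrate without enzyme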
* marks the source's active call; other numbers are inactive results; · = no result given.

SMILES	LMPTP block	NadD block	Scp1 inh	STEP block	rCAG RNA binder	STEP inh conf
COc1ccc(C(=O)Nc2ccc(/C(C)=N/NC(=O)c3ccncc3)cc2)cc1	54.0*	-1.2	·	81.6*	-1.1	19.1
CCOC(=O)C1=NOC(C(C)=O)(C(=O)NC2CCCC2)C1 (stereo not drawn)	·	·	·	·	1.2	·
COc1ccccc1Cc1c(-c2ccc(Cl)cc2)nc2ccc(C)cn12	·	·	·	·	17.7	·
CN1CCN(C(=S)c2ccc(N(C)C)cc2)CC1	0.1	-2.8	-2.2	83.4*	-3.5	26.5
Cc1noc(C)c1NC(=O)N(C)C[C@H]1Oc2ccc(NS(=O)(=O)c3c(C)noc3C)cc2C(=O)N([C@H](C)CO)C[C@@H]1C	-1.4	-1.3	38.9	1.4	0.3	·
COc1ccc(Br)cc1/C=C/C(=O)NC(=S)Nc1ccc(Cl)c(C(=O)O)c1	1.7	17.4	7.9	62.2*	15.1	8.4
COc1ccc(S(=O)(=O)N=C2C=C(C)C(=O)C(C)=C2)cc1	0.1	19.6	-7.3	45.1*	15.5	-13.8
CN(Cc1ccco1)S(=O)(=O)c1ccc2c(c1)CCN2C(=O)CC(C)(C)C	·	·	·	·	4.7	·
COc1cc(Cl)ccc1NC(=S)N(CCN1CCOCC1)C1CCN(C(C)=O)CC1	-1.7	-2.1	0.2	51.3*	-0.6	7.7
CCOC(=O)CC(NS(=O)(=O)c1ccc2[nH]cc(C(=O)O)c(=O)c2c1)c1ccc(OCC)c(OC)c1 (stereo not drawn)	1.5	1.0	48.0	73.6*	14.1	25.4*
O=C(CCN1CCC(c2ccc(Cl)s2)=N1)c1ccc(Cl)s1	11.6	-5.0	-0.8	58.2*	0.4	-0.7
Cc1cc2nc(-c3ccc(Cl)cc3)c(Cc3cccc(Cl)c3)n2c(C)c1Br	1.8	26.4	·	·	25.4	·
O=C(O)c1cccc(S(=O)(=O)NNc2ccccc2C(F)(F)F)c1	5.8	2.5	27.7	44.4*	7.6	8.8
COC(=O)C1CN(Cc2ccc(C)cc2)CCS(=O)(=O)N1Cc1cn(Cc2ccc(C)cc2)nn1 (stereo not drawn)	·	·	·	·	2.1	·
COc1ccc(-c2csc(N3CCC(C(N)=O)(N4CCCCC4)CC3)n2)cc1	0.7	9.2	-5.2	71.1*	-3.1	-1.5
O=C(c1cc(-c2ccccc2)nc2ccccc12)N1CCCC1	-0.2	3.5	-1.2	-0.1	1.1	·
COc1ccnc(CSC(N)=Nc2ccccc2OC)c1	1.0	2.9	-2.2	35.0*	-0.7	3.3
S=C1NC(C23CC4CC(CC(C4)C2)C3)=CC(c2ccc3c(c2)OCO3)N1 (stereo not drawn)	1.9	10.7	-2.5	61.6*	2.9	24.8*
CCC(NC(=O)c1ccccc1Br)c1ccccc1 (stereo not drawn)	-0.5	2.6	-1.3	-4.5	-1.2	·
CC(=O)N1CCC(N(CCN2CCOCC2)C(=S)Nc2ccc(C)cc2)CC1	-3.3	5.1	-5.4	62.6*	2.5	20.8*
Cc1cc(NC(=O)Nc2cccc(Cl)c2)n(-c2ccccc2)n1	0.7	-0.4	-6.2	-0.5	2.8	·
CN1CCN(C(=S)c2ccc(Br)cc2)CC1	0.9	-4.9	-1.3	80.5*	-1.3	43.1*
CCOc1ccc(N2C(=O)c3cccnc3C2Nc2ccc(F)cc2)cc1 (stereo not drawn)	-0.7	4.9	-4.4	52.2*	-0.1	26.0
CC(=O)Nc1ccc(NC(=O)C2CCCN2C(=O)Nc2ccccc2[N+](=O)[O-])cc1 (stereo not drawn)	-0.3	-1.8	-2.5	85.3*	-2.6	7.1
COC(=O)[C@]12C[C@H](CC(=O)NCc3cccc(C(F)(F)F)c3)C(=O)N(Cc3ccco3)C1=C[C@H](C(C)(C)C)O[C@@H]2C	·	·	·	·	-1.0	·
SMILES	LMPTP block	NadD block	Scp1 inh	STEP block	rCAG RNA binder	STEP inh conf
CN1CCN(C(=S)c2ccc([N+](=O)[O-])cc2)CC1	0.9	2.1	-6.7	80.5*	0.5	34.5
COCCN(C(=S)Nc1c(C)cc(C)cc1C)C(C)c1cccnc1 (stereo not drawn)	1.1	0.3	-7.3	50.4*	-1.9	20.9*
COC(=O)c1cc(S(=O)(=O)N2CCN(c3ccccc3Cl)CC2)cn1C	·	·	·	·	5.7	·
O=C(Nc1ccc(S(=O)(=O)Nc2nccs2)cc1)c1cccc(F)c1	0.8	-13.5	-7.9	-0.6	12.8	·
Cc1ccc2c(c1)c1c3n2CCN(C(=O)C2CC2)C3CCC1 (stereo not drawn)	-0.7	-5.8	-6.6	3.0	8.3	·
COc1ccc(N(C(=O)C(C)C)S(=O)(=O)c2cccs2)cc1	-0.6	-3.6	-6.1	43.8*	-1.9	9.8
O=C(NC1CCCCN(Cc2ccc(Cl)cc2)C1=O)c1cccc(C(F)(F)F)c1 (stereo not drawn)	·	·	·	·	3.6	·
C[C@H](NC(=O)c1ncn2c1c(=O)[nH]c1ccc(Br)cc12)c1ccccc1	55.7*	9.3	·	53.5*	0.8	0.5
Nc1c(C(=O)c2ccc(Br)cc2)oc2ccccc12	-0.1	-3.5	-10.4	42.9*	6.8	19.3
COCCn1c(C)cc(C(=O)COC(=O)c2cccc(O)c2)c1C	-0.9	-8.2	-9.0	0.7	-3.8	·
O=C(NCc1ccc(Cl)cc1)C1C2C=CC3(CN(Cc4ccccc4)C(=O)C13)O2 (stereo not drawn)	·	·	·	·	0.4	·
CC(C)C[C@H]1COc2cc(Br)ccc2S(=O)(=O)N1Cc1cn(Cc2ccc(Br)cc2)nn1	·	·	·	·	2.1	·
Cc1cc(C)cc(OC[C@@H](O)CN2CCC(C(O)(c3ccccc3)c3ccccc3)CC2)c1	·	·	·	·	0.4	·
O=C(O)c1ccc(NC(=S)Nc2ccccc2)cc1	-1.4	1.1	6.1	107.3*	0.7	8.0
CC(C)(C)OC(=O)NCCc1ccccc1/C=C/S(=O)(=O)NC1CCCC1	·	·	·	·	2.6	·
Cc1cccc(C(=O)Nc2ccc(N3CCN(c4ccc(C(F)(F)F)cn4)CC3)nc2)c1	49.8	8.5	10.0	76.6*	0.3	4.0
C[C@@H]1COc2cc(Br)ccc2S(=O)(=O)N1Cc1cn(Cc2ccc(Br)cc2)nn1	·	·	·	·	7.5	·
O=C1[C@@H]2[C@@H]3C[C@@H]([C@H]4ON=C(c5ccc(Cl)cc5)[C@@H]34)[C@@H]2C(=O)N1c1ccc2c(c1)OCO2	0.2	4.4	-7.1	46.5*	9.6	-4.1
C[C@@H]1CCCCO[C@H](CN(C)Cc2ccc(Cl)c(Cl)c2)[C@H](C)CN([C@@H](C)CO)C(=O)c2cc(NC(=O)Nc3ccc(F)cc3)ccc2O1	2.5	22.4	·	1.5	15.5	·
C#Cc1cccc(OCC(C)CN2CCC(C(O)(c3ccccc3)c3ccccc3)CC2)c1 (stereo not drawn)	·	·	·	·	0.4	·
C=C(C)COc1ccc2c(CC)cc(=O)oc2c1	0.2	-0.1	-0.9	118.0*	1.6	1.0
COC(=O)c1sccc1NC(=O)c1ccc(C#N)cc1	1.6	-3.0	116.5*	98.2*	·	12.5
CSc1ccc(C(=S)N2CCN(C)CC2)cc1	-1.2	3.5	-5.9	72.9*	-3.7	25.6
NC(=O)c1ncn([C@@H]2O[C@H](C(=O)N[C@H](Cc3ccccc3)C(=O)N3CCN(c4ccc(Cl)cn4)CC3)[C@@H](O)[C@H]2O)n1	·	·	·	·	0.7	·

Screening data from PubChem BioAssay.
